Bioassay records (PubChem BioAssay)
NPR1 activator = GC-A (human) enzyme activation; P16066; HEK293 GC-A cells, cGMP TR-FRET, EC30 ANP; 0% at EC30 ANP, 100% saturating ANP; activation, % at 10 µM; actives 0.14% (n = 370,000); in the data active means activation above about 40%
NPR2 activator = GC-B (human) receptor activation | P20594 | HEK293-GC-B cells, CNP EC30, cGMP TR-FRET; 0% at EC30 CNP, 100% saturating CNP | activation, % at 10 µM | actives 0.11% (n = 370,000);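 active means activation at 10 µM reaching about 35% in either raw or pattern-adjusted values, limit read from the data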
GalR3 antagonist = antagonists of human GalR3; inhibition, % at 3 µM; actives 0.44% (n = 360,000); AID 651719; O60755; HEK293 GalR3-CNG cAMP membrane potential fluorescence; galR3 body fused to GalR1 C-terminus;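 active means inhibition above the screen-wide average plus 3 SD, cut at about 13% in these data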;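 further: forskolin and galanin both at EC90 stimulate the cells; cAMP rise reported by CNG channel membrane potential dye signal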
Arrestin-AP2 inh = inhibitors of human beta-arrestin and AP2 interaction; FITC-arrestin peptide / GST-AP2 beads, flow cytometry; AP2 beta2 appendage carries R879A mutation; inhibition, % at 10 µM; actives 0.31% (n = 340,000); AID 504490;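 active means inhibition above a set limit, near 3 SD of compounds lacking own fluorescence, cut at about 54% in these data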
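Measured by: flow cytometry, FL1 (488/535 nm); Material: AP2 appendage R879A on GSH beads; Evaluation: percent response; Timing: pre-incubation 12 min, peptide binding 1 h, room temperature; Also added: 50 nM FITC-arrestin peptide; Medium: PBS with 0.05% Tween 20 and 0.1% BSA.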
Arr-AP2 CP1 = blocks beta-arrestin peptide binding to human AP2 | GST-AP2 beads, FITC arrestin peptide binding, flow cytometry; GST-fused beta2-adaptin appendage, R879A mutant | AID 504908 | shares compounds with Arrestin-AP2 inh | actives 2% (n = 1,300) | inhibition, % at 10 µM;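 active means inhibition above a set limit, roughly 3 SD of non-fluorescent compound noise, cut at about 38% in these data; inactive means inhibition at or below that limit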;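 further: loss of bead fluorescence from 50 nM FITC arrestin peptide bound to appendage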
Target sequence (P63010 whole entry, looked up, the tested form may be a part, one chain of several): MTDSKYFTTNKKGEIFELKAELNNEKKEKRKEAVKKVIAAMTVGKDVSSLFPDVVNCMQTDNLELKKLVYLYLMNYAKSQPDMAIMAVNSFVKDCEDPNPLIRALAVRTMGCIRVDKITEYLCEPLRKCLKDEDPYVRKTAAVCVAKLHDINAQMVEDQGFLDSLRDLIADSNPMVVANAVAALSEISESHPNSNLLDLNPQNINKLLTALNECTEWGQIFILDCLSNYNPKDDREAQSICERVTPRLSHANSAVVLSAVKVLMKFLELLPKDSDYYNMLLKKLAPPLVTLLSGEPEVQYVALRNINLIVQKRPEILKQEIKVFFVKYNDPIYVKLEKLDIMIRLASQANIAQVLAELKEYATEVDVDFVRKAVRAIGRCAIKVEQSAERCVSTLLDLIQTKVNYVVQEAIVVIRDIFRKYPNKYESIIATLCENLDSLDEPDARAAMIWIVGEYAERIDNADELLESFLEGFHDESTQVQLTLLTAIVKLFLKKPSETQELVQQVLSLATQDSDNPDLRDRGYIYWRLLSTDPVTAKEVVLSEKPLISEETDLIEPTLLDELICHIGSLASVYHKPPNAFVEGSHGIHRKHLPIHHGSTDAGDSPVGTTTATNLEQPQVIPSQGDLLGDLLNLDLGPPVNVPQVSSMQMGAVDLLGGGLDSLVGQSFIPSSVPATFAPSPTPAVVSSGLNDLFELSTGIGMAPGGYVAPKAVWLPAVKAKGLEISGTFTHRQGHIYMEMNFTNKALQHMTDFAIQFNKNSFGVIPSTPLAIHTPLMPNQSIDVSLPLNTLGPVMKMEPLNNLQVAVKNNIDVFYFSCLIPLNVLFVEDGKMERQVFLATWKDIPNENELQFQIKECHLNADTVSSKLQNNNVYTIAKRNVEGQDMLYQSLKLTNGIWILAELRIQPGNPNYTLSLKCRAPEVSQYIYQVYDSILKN
GST-FITC bead = counter-screen for beta-arrestin AP2 inhibitors: GST-GSH bead binding. shares compounds with Arrestin-AP2 inh. GST-fluorescein binding to GSH beads, fluorescence. inhibition, % at 10 µM. actives 2% (n = 1,300). AID 588338;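 active means inhibition above 50%, about 3 SD of the inhibition seen with non-fluorescent compounds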;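 further: fluorescein maleimide labelled GST captured on 4 micron glutathione beads; higher means more loss of bead fluorescence from quenching or blocked binding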
Hits are given with their value; . = inactive; / = not tested or not shown. The list is not random: actives were taken first. Their share in the collection is about 0.94%.

SMILES | NPR1 activator | NPR2 activator | GalR3 antagonist | Arrestin-AP2 inh | Arr-AP2 CP1 | GST-FITC bead
CCOc1ccc(C(=O)NC(=S)Nc2ncccc2C)cc1[N+](=O)[O-] | . | . | . | 58 | . | .
CN1CCCCC(NC(=O)c2ccc(Cl)cc2Cl)C1=O (centres undefined) | . | . | . | / | / | /
Cc1onc(-c2ccccc2)c1C(=O)NC(=S)NNC(=O)c1ccccc1O | . | . | . | . | / | /
COc1ccc(NC(=O)CCCC(=O)c2ccccc2)cc1OC | . | . | . | 61 | . | .
O=C(Nc1cc(Cl)ccc1Oc1ccccc1)c1ccc(F)cc1 | . | . | . | 61 | . | .
CCc1cc2c(nc1CC)CCCN2CCOC | . | . | . | / | / | /
Cc1cc(Cl)c(S(=O)(=O)N2CCCCCC2)cc1OCC(=O)NC1CCCCC1 | . | . | . | . | / | /
Cc1ccc(C2Nc3cccc4cccc(c34)N2)s1 | . | . | . | 87 | . | .
CN(Cc1cccc(F)c1)C(=O)c1ccc(S(=O)(=O)N2CCOCC2)cc1 | . | . | . | 63 | . | .
CCN1/C(=C2\SC(=S)N(Cc3ccccc3)C2=O)Sc2ccccc21 | . | . | . | 107 | . | .
Cn1cc(CN2CCCC(C(=O)c3cc(F)ccc3F)C2)c2ccccc21 (centres undefined) | . | . | . | . | / | /
COC(=O)[C@]12C[C@H](CC(=O)N3CCSCC3)C(=O)N(CCc3ccc(OC)c(OC)c3)C1=C[C@H](C(C)C)O[C@@H]2C1CC1 | . | . | / | / | / | /
CCCCc1ccc(NC(=O)c2ccc(NS(C)(=O)=O)cc2)cc1 | . | . | . | . | / | /
O=C(Nc1cccc(S(=O)(=O)N2CCOCC2)c1)c1cc(=O)[nH]c2ccccc12 | . | . | . | . | . | .
Cc1ccc(NC(=O)CCS(=O)(=O)c2ccccc2)cc1S(=O)(=O)N1CCCCCC1 | . | . | . | 58 | . | .
O=S(=O)(Nc1cccc(-c2cn3cccnc3n2)c1)c1ccccc1 | . | . | . | . | / | /
O=C(Oc1ccccc1F)c1ccc2c(=O)n3c(nc2c1)CCC3 | . | . | . | 57 | . | .
CCOC(=O)c1cccc(-c2cc(C(=O)OC)c3n(c2=O)CCC3)c1 | . | . | / | / | / | /
Cc1cccc(NC(=O)CNC(=O)[C@H](CCc2ccccc2)NC(=O)[C@H]2O[C@@H](n3cnc4c(N)ncnc43)[C@H](O)[C@@H]2O)c1C | . | . | . | / | / | /
COc1cccc(Cn2c(NCc3cccnc3)nc3c2c(=O)n(C)c(=O)n3C)c1 | . | . | . | . | / | /
Nc1c(C(=O)NCc2cccs2)nnn1CC(=O)Nc1cccc(Cl)c1 | . | . | . | 99 | . | .
COc1cc(OC)cc(C(=O)Nc2ccc(S(=O)(=O)Nc3ncccn3)cc2)c1 | . | . | . | 55 | . | .
COC(=O)Oc1ccc(/C=N/NC(=O)CN(c2ccccc2Br)S(C)(=O)=O)cc1OC | . | . | . | . | / | /
CC(OC(=O)c1c2c(nc3ccccc13)/C(=C\c1ccc3c(c1)OCO3)CCC2)C(=O)Nc1ccc(S(N)(=O)=O)cc1 (centres undefined) | / | / | / | . | / | /
CCCCSC(=S)N(C)C1CCS(=O)(=O)C1 (centres undefined) | . | . | . | 98 | . | .
SMILES | NPR1 activator | NPR2 activator | GalR3 antagonist | Arrestin-AP2 inh | Arr-AP2 CP1 | GST-FITC bead
N#CCOc1nc(N2CCCCC2)nc(N2CCCCC2)n1 | . | . | . | . | / | /
COc1cc(C2CC(=O)Oc3cc(O)ccc32)cc(OC)c1OC (centres undefined) | . | . | . | . | / | /
CCn1nc(NC(=O)CC(C)C)c2cc3cccc(C)c3nc21 | . | . | . | 55 | . | .
COC(=O)C1=C(C)N(Cc2ccccc2C(F)(F)F)C(=NCc2ccc(OC)cc2)NC1CCc1ccccc1 (centres undefined) | . | . | . | / | / | /
COC(=O)C1=C(C)N(Cc2ccccc2)C(=S)NC1c1ccc(Br)cc1 (centres undefined) | . | . | . | / | / | /
O=C(Nc1ccc(F)cc1)OCc1cn(Cc2cc(F)ccc2F)nn1 | . | . | / | / | / | /
CC1(C)CC(=O)c2c(O)cc(OCC(=O)Nc3ccc(S(N)(=O)=O)cc3)cc2O1 | . | . | . | . | / | /
COc1ccccc1/C=C1/SC(=O)N(CCC(=O)Nc2ccc(S(=O)(=O)Nc3nccs3)cc2)C1=O | . | . | . | 61 | . | .
Cc1ccc(N/C=C2/Sc3ccccc3NC2=O)cc1 | . | . | . | 83 | . | .
COC(=O)c1cc2c(c3c4cc(OC)ccc4n(S(=O)(=O)c4ccc(OC)cc4)c13)C(=O)N(Cc1ccc(C(F)(F)F)cc1)C2 | . | . | . | / | / | /
Cc1cccc(C=NNc2cc(C)c3cccc(C)c3n2)n1 | . | . | . | / | / | /
O=C(CSc1nc(O)c(C(c2ccccc2)c2ccccc2)c(=O)[nH]1)N1CCOCC1 | . | . | . | 68 | . | .
O=C(CC(=O)c1ccccc1)Nc1ccc(Cl)cc1 | . | . | . | . | . | .
CCC1CCCCN1C(=S)NN=C(C)c1ccccn1 (centres undefined) | . | . | . | / | / | /
O=C(/C=C/c1ccccc1)NCCS(=O)(=O)N1CCN(c2ccccc2)CC1 | . | . | . | 55 | . | .
O=C(Nc1cccc(S(=O)(=O)N2CCOCC2)c1)c1ccc(=O)[nH]c1 | . | . | . | . | . | .
COc1ccc(C2C3=C(CCCC3=O)Nc3ccc4ncccc4c32)cc1OC (centres undefined) | . | . | . | . | / | /
Cc1cc(NC(=O)c2cnn3c(C(F)(F)F)cc(-c4ccccc4)nc23)no1 | . | . | . | . | . | .
CC(=O)c1cc(-c2ccc(S(C)(=O)=O)cc2)c(=O)n2c1CCC2 | . | . | / | / | / | /
CCN(C[C@H]1N[C@@](C)(C(=O)OC)[C@H]2C(=O)N(Cc3ccccc3)C(=O)[C@@H]12)C(=O)c1ccccc1 | . | . | . | 57 | . | .
Cc1ccc(CN2C(=O)CCC2C(=O)NCCCN2CCOCC2)cc1 (centres undefined) | . | . | . | 92 | . | .
CSCCC(NC(=O)C1CCC(C)CC1)C(=O)OCC(=O)c1ccc(Cl)cc1 (centres undefined) | . | . | . | 106.5 | . | .
CCOC(=O)C1=C(COC(=O)COc2ccc(C(=O)CC)cc2)NC(=O)NC1C (centres undefined) | . | . | . | . | . | .
Cc1cc(C(=O)O[C@H]2CCC[C@]3(C(=O)N(Cc4ccccc4)c4ccccc43)[C@H]2NC(=O)CCc2ccccc2)no1 | . | . | / | / | / | /
COC(=O)[C@]12C[C@H](CC(=O)NCCCN3CCCC3=O)C(=O)N(Cc3ccc4c(c3)OCO4)C1=C[C@H](C(C)C)O[C@@H]2C1CC1 | . | . | / | / | / | /
Cc1cc(NC(=O)c2cnn3c(C(F)F)cc(-c4ccccc4)nc23)no1 | . | . | . | . | . | .
N=C1N(C(=O)OCc2ccccc2)/C(=C\C2=CCCCC2)C(Cc2ccccc2)N1Cc1ccccc1 (centres undefined) | . | . | / | / | / | /
